Laboratory results: PMC2193344 (The Journal of Experimental Medicine, 2001)
Ends that are not written are not given here.

What was measured:
[1] = biological target: T1, transporter associated with antigen processing (TAP) (Homo sapiens, UniProt Q03518+Q03519); test: Streptolysin O peptide transport assay; assay type: biochemical
T1 sequence (Q03518 1-748): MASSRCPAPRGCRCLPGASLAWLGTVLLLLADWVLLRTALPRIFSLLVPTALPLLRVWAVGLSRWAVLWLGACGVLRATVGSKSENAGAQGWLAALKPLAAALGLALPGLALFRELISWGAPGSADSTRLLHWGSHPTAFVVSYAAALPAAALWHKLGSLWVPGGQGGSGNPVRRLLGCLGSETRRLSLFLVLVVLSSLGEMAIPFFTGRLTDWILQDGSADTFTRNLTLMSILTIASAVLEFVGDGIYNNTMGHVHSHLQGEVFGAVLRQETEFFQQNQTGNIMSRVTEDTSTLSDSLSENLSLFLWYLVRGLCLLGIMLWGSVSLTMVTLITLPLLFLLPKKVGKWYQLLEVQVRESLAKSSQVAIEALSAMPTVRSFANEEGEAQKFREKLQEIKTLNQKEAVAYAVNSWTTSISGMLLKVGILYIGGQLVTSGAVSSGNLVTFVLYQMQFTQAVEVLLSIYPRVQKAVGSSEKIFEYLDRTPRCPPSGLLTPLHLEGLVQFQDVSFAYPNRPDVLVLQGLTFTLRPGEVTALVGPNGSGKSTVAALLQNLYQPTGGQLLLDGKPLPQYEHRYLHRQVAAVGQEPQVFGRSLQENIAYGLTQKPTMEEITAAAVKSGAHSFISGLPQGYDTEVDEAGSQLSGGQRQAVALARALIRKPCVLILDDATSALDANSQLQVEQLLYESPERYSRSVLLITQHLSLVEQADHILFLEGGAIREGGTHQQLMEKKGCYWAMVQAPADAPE
T1 sequence (Q03519 1-686): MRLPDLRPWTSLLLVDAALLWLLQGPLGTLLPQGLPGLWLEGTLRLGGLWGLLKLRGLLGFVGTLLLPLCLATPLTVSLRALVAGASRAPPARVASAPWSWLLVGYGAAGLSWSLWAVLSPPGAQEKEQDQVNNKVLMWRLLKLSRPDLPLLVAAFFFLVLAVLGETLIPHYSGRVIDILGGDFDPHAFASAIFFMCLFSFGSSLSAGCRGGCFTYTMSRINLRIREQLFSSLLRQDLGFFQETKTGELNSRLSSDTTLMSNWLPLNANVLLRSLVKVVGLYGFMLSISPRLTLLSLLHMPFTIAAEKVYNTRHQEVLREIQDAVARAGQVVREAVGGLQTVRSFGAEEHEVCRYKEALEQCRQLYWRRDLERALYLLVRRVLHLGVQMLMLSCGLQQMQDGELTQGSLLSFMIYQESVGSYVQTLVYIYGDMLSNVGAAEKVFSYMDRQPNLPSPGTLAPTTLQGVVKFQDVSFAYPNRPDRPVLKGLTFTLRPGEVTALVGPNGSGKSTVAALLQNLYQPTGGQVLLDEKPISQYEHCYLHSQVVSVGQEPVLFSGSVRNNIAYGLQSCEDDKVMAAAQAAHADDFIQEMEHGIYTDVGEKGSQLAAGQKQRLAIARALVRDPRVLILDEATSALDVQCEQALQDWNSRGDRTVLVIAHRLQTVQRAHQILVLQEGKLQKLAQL
How it was run: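 TAP+ T1 TxB hybrid cells (10^6/sample; grown in RPMI 1640, 4 mM Hepes, 5% FCS, 3 mM l-glutamine) permeabilised with streptolysin O (15 U/ml) for 15 min on ice. Then 5 min at 37°C with 100 ng chloramine-T 125I-labelled reporter peptide, ATP (100 mM stock) and competitor peptide dilutions. TAP-negative T2 cells served as negative control. Duplicates; triplicates for T2 and uninhibited T1.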

HLA-A*0201 molecules = HLA-A*0201 molecules (Homo sapiens, UniProt P04439, D140Y/D185E/D98H/E176V/E277Q/G131W/G231S/I119V/I121R/I166T/I218V/L300P/L318F/N151K/N90K/P208A/P217A/Q86G/Q94H/R138H/R169H/T345S); test: Class I peptide-binding affinity assay

| Sequence | IC50 [1] [µM] | IC50 (HLA-A*0201 molecules) [µM] |
| --- | --- | --- |
| HPTLDKVLEV [HPTLDKVLEV] | 355 | – |
| KSADHPTLDKVLEV [KSADHPTLDKVLEV] | 102 | – |
| PTLDKVLEV [PTLDKVLEV] | 175 | – |
| RTLDKVLEV [RTLDKVLEV] | 30 to 45 | 0.04 |
